Screening results: PubChem BioAssay, several laboratories
An excerpt weighted towards active compounds, which were near 1.9% of everything screened.
b-catenin transl: modulators of beta-catenin nuclear translocation, primary screen, imaging, HeLa cells, immunofluorescence, high-content; nuclear translocation activity, % at 5 µM; hit rate 0.3% among 190,000;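 active means nuclear translocation activity above 50% at 5 µM, with a well cell count of 50 or more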;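 further: per-cell ratio of nuclear to cytoplasmic median beta-catenin stain intensity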
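Test system: human HeLa cells, native beta-catenin. Compound dosing: 5 µM primary single dose, 0.1% DMSO, 0.02–20 µM confirmation series. Incubation: compound exposure 24 h at 37°C. Detection: beta-catenin immunostaining with DAPI counterstain, 20x imaging, 6 fields/well. Read-out basis: Nuclear/cytoplasmic beta-catenin signal ratio, % activation.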
MT stabilize HCS: microtubule stabilizers in HeLa cells, primary screen, imaging, high-content imaging; HeLa tubulin immunostaining HCS, 24 h; share of cells brighter than vehicle mean+2SD; % tubulin-high responders, % at 10 µM; hit rate 0.83% among 200,000; AID 2205, 2009;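 active means plate Z-score above 3 for both tubulin-high and condensed-nucleus cell shares, with cell loss under 80%, at 10 µM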;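 further: anti alpha tubulin signal scored within the nucleus-defined area of each cell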
ROMK mod: ROMK potassium channel modulators, primary screen, cell-based, thallium flux, MLSMR library; B-score at 10 µM; Tet-inducible ROMK, thallium flux fluorescence; actives lie on both sides; AID 1918, 2009; hit rate 2% among 130,000;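 active means signal ratio slope over the read window, or its plate-corrected B-score, at least 3 SD from the plate mean, either direction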;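 further: B-score of the F/F0 ratio slope over 7 to 12 s after thallium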
Target sequence (P48048 whole entry, looked up): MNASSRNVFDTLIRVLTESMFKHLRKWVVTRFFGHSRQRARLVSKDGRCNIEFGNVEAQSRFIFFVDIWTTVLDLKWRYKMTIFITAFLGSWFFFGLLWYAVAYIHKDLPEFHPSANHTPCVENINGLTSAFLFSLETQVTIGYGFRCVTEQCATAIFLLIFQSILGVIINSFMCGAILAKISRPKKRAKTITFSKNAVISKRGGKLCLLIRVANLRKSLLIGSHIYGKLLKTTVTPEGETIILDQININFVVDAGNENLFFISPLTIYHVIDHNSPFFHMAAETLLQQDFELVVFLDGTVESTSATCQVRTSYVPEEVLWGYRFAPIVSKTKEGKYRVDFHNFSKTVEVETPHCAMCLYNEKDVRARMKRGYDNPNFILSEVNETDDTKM
A number is an active result; i = inactive; nt = not tested or not shown.

SMILES	b-catenin transl	MT stabilize HCS	ROMK mod
CCOc1cc(C(=O)Nc2cc(C)ccn2)cc(OCC)c1OCC	i	i	nt
COc1ccc(/C=N/NC(=O)CCn2c3ccccc3c3ccccc32)cc1O	52.9	18.5	nt
N/C(Cc1ccc(Cl)c(Cl)c1)=N\OC(=O)c1ccc(Br)o1	i	nt	nt
O=C(CN1CCOCC1)Nc1ccccc1Sc1ccc(Cl)cc1	i	i	i
COc1ccc(CCNC(=O)CCCn2c(SCC(N)=O)nc3cc4c(cc3c2=O)OCO4)cc1OC	i	i	i
CC(Oc1ccc(Br)cc1)c1nc2c3ccccc3nc(=S)n2[nH]1 (centres undefined)	nt	i	2.91
C=CCN1C(=O)/C(=C\c2ccc(Cl)cc2)N=C1SCC(=O)NCCC	i	i	i
COc1ccc(N(CC(=O)Nc2ccc(C(N)=O)cc2)S(=O)(=O)c2ccc(C)c([N+](=O)[O-])c2)cc1	i	i	i
OC(C#CCCN1CCCCC1)(c1ccccc1)c1ccccc1	i	nt	nt
Cc1cc(C(=O)N2CCN(c3cccc(Cl)c3)CC2)c(C)o1	nt	59.8	nt
COC(=O)c1ccc(Oc2c(Cl)cccc2[N+](=O)[O-])cc1	i	i	nt
CC1(C)CC(=O)C(C2C3=C(CC(C)(C)CC3=O)Oc3ccccc32)C(=O)C1 (centres undefined)	i	nt	i
CCOc1cc(CNc2ccc(N3CCCC3)cc2)cc(Cl)c1OC	i	i	i
COC(=O)c1sc2ccccc2c1-n1cccc1C(=O)C(=O)Nc1ccc(C)cc1	nt	32.0	nt
CCOC(=O)C1CCN(C(c2cc3ccc(C)c(C)c3[nH]c2=O)c2nnnn2C2CCCCC2)CC1 (centres undefined)	i	i	-2.48
O=C(O)c1ccc(N2CCCCCC2)c(N2C(=O)c3ccccc3C2=O)c1	i	i	nt
COC(=O)c1sc2ccccc2c1-n1cccc1C(=O)C(=O)Nc1ccc(Cl)cc1	nt	40.4	nt
Clc1ccc(-c2csc(-c3cccnc3)n2)s1	i	nt	i
Oc1nc(Nc2cccc(Cl)c2)sc1/C=C1\C=Nc2ccccc21	i	18.3	nt
COc1ccc(Cc2[nH]n3c(=O)c(Cl)c(C)nc3c2-c2ccccc2)cc1	i	i	i
CCCc1cc(=O)oc2c3c(c4c(c12)OC(C)(C)C=C4)OC(C)C(C)C3O (centres undefined)	i	nt	nt
Cc1ccc(C(=O)N2CCN(c3cccc(Cl)c3)CC2)cc1C	i	23.7	nt
CCOC(=O)Cc1csc(NC(=O)c2ccc(Cl)nc2)n1	i	36.8	nt
COc1ccc(C2SCC(=O)N2CCc2ccc(OC)c(OC)c2)cc1 (centres undefined)	82.0	18.1	i
O=C(NC1CCCCC1)Sc1ccc(Cl)cc1	i	i	-4.71
SMILES	b-catenin transl	MT stabilize HCS	ROMK mod
CC1=CC(C)(C)N(C(=O)CN2C(=O)c3ccccc3C2=O)c2ccc(C)cc21	i	i	nt
O=C(NNC(=S)Nc1ccc(Cl)cc1Cl)c1ccc(N2CCOCC2)c([N+](=O)[O-])c1	i	i	i
CC(=O)Nc1ccc(/C=C(\C#N)C(=O)NC2CCCCC2)cc1	i	i	i
CCOc1cc(C(=O)Nc2cnccn2)cc(OCC)c1OCC	i	38.0	i
CCCCN(C)S(=O)(=O)c1ccc(C(=O)N(CCN(C)C)c2nc3ccc(C)cc3s2)cc1	i	i	i
COc1ccccc1NC(=S)N1CCC(c2nc3cc(C)c(C)cc3[nH]2)CC1	i	i	nt
COc1ccccc1C1CC(c2ccccc2)Nc2ncnn21 (centres undefined)	i	i	i
CC(C)n1cc(C(=O)c2ccccc2O)cc(C#N)c1=O	i	i	i
CCC/C(O)=C1\C(=O)CC(C)(C)CC1=Nc1ccc(OC)cc1OC	76.1	i	nt
CCOC(=O)c1[nH]c(C)c(C(=O)Nc2ccc(C)cc2C)c1C	i	16.5	nt
CSc1ccccc1C(=O)N1CCN(c2cccc(Cl)c2)CC1	i	20.8	i
COc1ccc(NC(=O)COc2ccc(/C=N/n3c(C)nnc3C)cc2OC)cc1	nt	i	nt
O=C(O)c1ccccc1N/N=C/c1c(Sc2nnnn2-c2ccccc2)nc2ccccn2c1=O	i	nt	nt
Cc1ccc(Cn2nnnc2CN2CCC(O)(c3ccccc3F)CC2)cc1	i	i	nt
Cc1cc(/C=C2\C(=N)N3N=CSC3=NC2=O)c(C)n1Cc1ccccc1	i	nt	i
Cc1ccc(N2C(=S)NC3c4ccccc4OC2(C)C3C(=O)N(C)C)cc1 (centres undefined)	nt	i	i
Cc1cc(C(=O)N2CCN(c3ccccc3)CC2)c(C)o1	i	i	nt
CCCN(CCC)S(=O)(=O)c1ccc(NS(=O)(=O)c2ccc(F)cc2)cc1	i	i	nt
Cc1noc(NS(=O)(=O)c2ccc(N/C=C\C(=O)c3ccccc3)cc2)c1C	i	i	nt
COCCCNC(=O)CN1C(=O)c2ccccc2C1=O	i	i	i
Cn1c(N)c(C(=O)c2ccc(F)cc2F)c(=O)n(C)c1=O	i	i	nt
CN(C)c1ncnc2c1NC1=C(S2)C(=NCCCC(=O)O)CC(C)(C)C1	i	i	nt
COC(=O)CC/C(O)=C1\C(=O)CC(C)(C)CC1=Nc1ccccc1OC	i	16.7	i
CCc1ccc(NC(=S)N(CCN(C)C)C(C)c2ccncc2)cc1 (centres undefined)	nt	i	nt
COc1ccc(NS(=O)(=O)c2cc(NC(=O)c3cccc(OCc4c(C)noc4C)c3)ccc2OC)cc1	63.2	13.3	i
SMILES	b-catenin transl	MT stabilize HCS	ROMK mod
CCN1/C(=C/C=C/c2oc3ccc4ccccc4c3[n+]2CC)Oc2ccc3ccccc3c21	nt	80.4	nt
COC(=O)c1ccccc1NC(=O)c1ccc(NS(C)(=O)=O)cc1	nt	i	i
COc1cc(C2NC(=O)c3ccccc3O2)cc(OC)c1OC (centres undefined)	i	i	nt
Cc1ccccc1SCCNC(=O)CCc1ccccc1	i	i	i
Cc1cccc(NC(=O)Cn2c(=O)n(CCc3c[nH]c4ccccc34)c(=O)c3cccnc32)c1	i	i	i
O=C(CSc1ccc(Cl)cc1)NC1CCCC1	i	i	nt
CCOC(=O)c1oc2ccc(S(=O)(=O)n3nc(-c4ccc(OC)cc4)cc3N)cc2c1C	i	13.2	nt
CC(=O)N/C(=C/c1ccc2c(c1)OCO2)C(=O)NCCO	i	i	i
COc1ccccc1NC(=O)N1CCC(c2nc3cc(C)c(C)cc3[nH]2)CC1	i	18.1	nt
CC(NC(=O)Cc1ccc([N+](=O)[O-])cc1)c1ccc2c(c1)OCO2 (centres undefined)	i	nt	nt
CCOC(=O)c1[nH]c(C)c(C(=O)c2ccc(C)cc2)c1C	nt	44.0	i
CC(C)P(=O)(c1cccc(C(=O)O)c1)C(C)C	i	i	i
Fc1cccc(Cl)c1CSc1nnc(COc2cccc3cccnc23)o1	nt	i	i
CCN1CCc2nc3ccccc3c(C(=O)Nc3ccc(C#N)cc3)c2C1	i	i	i
COc1ccc(NC(=O)COC(=O)CCCN2C(=O)c3ccccc3C2=O)cc1Cl	i	i	i
CCOC(=O)c1[nH]c(C)c(C(=O)Nc2ccccc2F)c1C	i	33.6	nt
O=C(CSc1nc2ccccc2o1)c1cc2ccccc2oc1=O	i	i	nt
COc1ccc2c(c1)c1nc3ccccc3nc1n2CCCN1C(=O)c2ccccc2C1=O	i	i	nt
CC(=Nc1ccc(C)cc1)c1sc2ccccc2c1O	i	i	nt
CC[n+]1c(/C=C/N(C)c2ccccc2)oc2ccc(Cl)cc21	i	i	nt
CN1/C(=C\C(=O)CN2C(=O)NC3(CCCCCC3)C2=O)C(C)(C)c2ccccc21	nt	i	-2.82
